# Results pooled from the literature.
# Protocols differ between the studies behind these lines.
# Read-out: cell growth or viability
Compound,cell line,test,conditions,IC50 [nM]
O=C(NO)c1ccc(Cn2cnc3c(Nc4ccc(Br)cc4F)ncnc32)cc1,Raji,MTT,72 h,230
Cc1ccc(NC(=O)Nc2nc3cc(-c4ccc5ncn(Cc6ccccc6)c(=O)c5c4)ccc3s2)cc1,PC-9,MTT,72 h,> 20000
O=C1CCC(N2C(=O)c3cccc4c(Cn5cc(C6CCNCC6)nn5)ccc2c34)C(=O)N1 (centres unmarked),NCI-H929,,,6.21
O=C(NO)c1ccc(Cn2cnc3c(Nc4ccc(F)c(Cl)c4)ncnc32)cc1,Raji,MTT,72 h,870
O=C(Nc1nc2cc(-c3ccc4ncn(Cc5ccccc5)c(=O)c4c3)ccc2s1)NC1CCCCC1,PC-9,MTT,72 h,> 20000
Cc1sc2c(c1C)C(c1ccc(Cl)cc1)=N[C@@H](CC(=O)NCCCCNC(=O)COc1cccc3c1C(=O)N(C1CCC(=O)NC1=O)C3=O)c1nnc(C)n1-2 (some centres unmarked),AGS,CCK-8,72 h,5120
O=C1CCC(N2Cc3c(OCc4ccc(CN5CCNCC5)cc4)cccc3C2=O)C(=O)N1 (centres unmarked),NCI-H929,,,20.4
O=C(Nc1ccc(C(F)(F)F)cc1)Nc1nc2cc(-c3ccc4ncn(CCN5CCOCC5)c(=O)c4c3)ccc2s1,PC-9,MTT,72 h,> 20000
CN1CCC(NC2CCc3[nH]c4c(C(N)=O)ccc(-c5ccccc5Cl)c4c3C2)CC1 (centres unmarked),DOHH-2,,96 h,24.7
Cc1nc(Nc2ncc(C(=O)Nc3c(C)cccc3Cl)s2)cc(N2CC[C@H](O)C2)n1,JVM13,ATP luminescence,72 h,> 10000
COc1ccc(Nc2ncnc3c2ncn3Cc2ccc(C(=O)NO)cc2)cc1,Raji,MTT,72 h,430
Cc1cc(C)cc(NC(=O)Nc2nc3cc(-c4ccc5ncn(Cc6ccccc6)c(=O)c5c4)ccc3s2)c1,PC-9,MTT,72 h,> 20000
O=C1CCC(N2C(=O)c3cccc4c(Cc5ccc(CN6CCNCC6)cc5)ccc2c34)C(=O)N1 (centres unmarked),NCI-H929,,,0.73
COc1cc(C2C3=C(COC3=O)N(CCO)c3cc4c(cc32)CCC4)cc(OC)c1OC (centres unmarked),EMT6,ATP luminescence,48 h,180
O=C1CCC(N2C(=O)c3cccc4c(Cc5cnn(C6CCN(C(=O)CO)CC6)c5)ccc2c34)C(=O)N1 (centres unmarked),NCI-H929,,,0.16
COc1cccc(NC(=O)Nc2nc3cc(-c4ccc5ncn(CCC6CCCCC6)c(=O)c5c4)ccc3s2)c1,PC-9,MTT,72 h,> 20000
Nc1cccc2c1CN(C1CCC(=O)NC1=O)C2=O (centres unmarked),NCI-H929,,,> 50
O=C(NO)c1ccc(Cn2cnc3c(Nc4ccc(Cl)cc4)ncnc32)cc1,Raji,MTT,72 h,360
O=C1CCC(N2C(=O)c3cccc4c(Cc5ccc(CN6CCNCC6)nc5)ccc2c34)C(=O)N1 (centres unmarked),NCI-H929,,,13.5
COc1ccc(NC(=O)Nc2nc3cc(-c4ccc5ncn(CCN(C)C)c(=O)c5c4)ccc3s2)cc1,PC-9,MTT,72 h,> 20000
